The data set deals with MS2 coat protein. Put plainly: apparent Kd, MS2 coat protein; higher = weaker binding; RNA-MaP array; FMN 200 µM where present. The method, boiled down:
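Stalled E. coli RNA polymerase transcribed each design on Illumina sequencing-chip clusters. The clusters were titrated with SNAP-549-labelled MS2 coat protein, starting at 0.7 or 1.5 nM and doubling up to 3 µM, first without ligand and then with constant ligand, in 100 mM Tris-HCl pH 7.5, 80 mM KCl, 4 mM MgCl2, BSA, DTT, yeast tRNA and Tween-20. Green signal was normalised to red-channel RNA signal and to the control-cluster median Fmax. The apparent Kd is the median of filtered binding-curve fits made for each cluster.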

The mark [1] stands for this setting: designed as: OFF switch for flavin mononucleotide, no ligand.
[2] abbreviates: ligand present: flavin mononucleotide, designed as: OFF switch for flavin mononucleotide.
The mark [3] stands for this setting: designed as: ON switch for flavin mononucleotide, no ligand.
Setting [4] is: ligand present: flavin mononucleotide, designed as: ON switch for flavin mononucleotide.

Experimental findings from the EternaBench riboswitch data are described below.

Take “GAUCCUUCUGUUAGGAUAUGCUACGGGCUUCCGCUGCAGAAGGAACAUGAGGAUCACCCAUGUCAAAUAAAAUC”: the “apparent Kd” value reads like this: under setting [1], 20.1 nM; under setting [2], 80.2 nM.

On to “UGUUGUAUUACAGGAUAUCUAGUAUUUUUAUUAAGAGAAGGGUAUUCACAUGAGGAUCACCCAUGUAUAUACGAGGAAGUUGUG”, for which the “apparent Kd” value under setting [3] is 42.4 nM and the “apparent Kd” value under setting [4] was determined as 42.4 nM.

Turning to “AAUAACAGAGGAUAUACUGUUUUAUGUAUUUAUUAUUUUAAACAUGAGGAUCACCCAUGUAGAAGGCUGAAUAA”, the “apparent Kd” value runs as follows: under setting [1], 21.9 nM; under setting [2], 18.6 nM.

Regarding “ACACAUGUCCGAGGAUAUCUGAGAUCAUUUUCAAGAGAAGGCGGACAUGAGGAUCACCCAUGUCUCUCCUCAUCAACUCCAAAU”, the “apparent Kd” value came to 8.06 nM under setting [1] and 49.2 nM under setting [2].

As to “UUGGACGUCGUAGGAUAUGUAGGAUAUUACUACAUGAGGAUCACCCAUGUUGACAUGGAAGAAGGACAGAAGGACGAUGUCCAU”, the “apparent Kd” value came out at 638 nM under setting [3] and 6.52 nM under setting [4].

As for “UAUAUAUAGUAAGGAUAUGUAUUUAGUUUAUAAACAGAAGGUACUGACAUGAGGAUCACCCAUGUUUUAGUGUGGGCAUGUAGA”, the “apparent Kd” value runs as follows: under setting [1], 87.7 nM; under setting [2], 127 nM.

For the sequence “CGGUCUUGCAACUAUUUGUUUCACAUGAGGAUCACCCAUGUCAGAAGGAGGUGCGUCUAUUAGACCUAGGAUAUGACGUGUAAG”, the “apparent Kd” value reads like this: under setting [1], 15.5 nM; under setting [2], 26 nM.

For “AGUGUUGGAGGAUAUACAUGAGGAUCACCCAUGUACAUCACACAGUAUAUGAAACCAUGUAGAAGGCCAAUACA”, the “apparent Kd” value was determined as 55.8 nM under setting [1] and 73.8 nM under setting [2].

As for “GCCCAACAUGAGGAUCACCCAUGUAAGGAUAUUGGAUGUGUGUGGAAACAUAUAUAAACGAGAAGGUACAGGGC”, the “apparent Kd” value runs as follows: under setting [1], 38.4 nM; under setting [2], 28.9 nM.

As to “AGCUACGUUUCGUAGCAGUGUCAUCGAGAAGGCUCAUAAACAUGAGGAUCACCCAUGUAUUCAUGGGAGGAUAUCGAUGAUACA”, the “apparent Kd” value runs as follows: under setting [3], 32.2 nM; under setting [4], 6.04 nM.

On to “GUAGCAUAGUCAGGAUAUUCAUAUAAUAAAUAAACAUGAGGAUCACCCAUGUGGCGAAAGCCUUGGGAGAAGGGACAAUGCUAC”, for which the “apparent Kd” value reads like this: under setting [3], 1210 nM; under setting [4], 90.2 nM.

“GGAUGACAAAGUCAUCCUAUUCGAACAUGAGGAUCACCCAUGUAGGAUAUGGUACUCAAAGAGUACCAGAAGGACAUGUGCUUU”: the “apparent Kd” value reads like this: under setting [1], 36.2 nM; under setting [2], 127 nM.

Consider “UAUAUAUAGUAAGGAUAUGUAUAUAGUUUAUAAACAGAAGGUACUGACAUGAGGAUCACCCAUGUUUUAGUGUGGGCAUGUAGA”, for which the “apparent Kd” value runs as follows: under setting [1], 77.9 nM; under setting [2], 99.5 nM.

Turning to “AAUACAAAUAGUCAGGAUAUCAAAAAUAAGACAUGAGGAUCACCCAUGUAAUAAGUAAAAGUAAAUGAGAAGGGACAGGGUGAAA”, the “apparent Kd” value under setting [3] amounted to 168 nM and the “apparent Kd” value under setting [4] was found to be 266 nM.

Take “AAAUUUAACGAAGGAUAUGCUGACAUGAGGAUCACCCAUGUGUGCCUUGUGUUACUGACUCGGAAGCAGAAGGUCGUAUACAUA”: the “apparent Kd” value under setting [1] is 400 nM and the “apparent Kd” value under setting [2] amounted to 552 nM.

For “UUUUGAUGAGGAUAUCGAGGUUAGUACAUGAGGAUCACCCAUGUUAUCCAGGUGUCGGUUCGAGAAGGUAUUGGAC”, the “apparent Kd” value under setting [1] turned out to be 18.5 nM and the “apparent Kd” value under setting [2] turned out to be 22.9 nM.

On to “AAACAUGUCCGAGGAUAUCUGGAAAUAUUUCCAAGAGAAGGCGGACAUGAGGAUCACCCAUGUCUCUCCUCAUCAAAUCCAAGU”, for which the “apparent Kd” value is, setting by setting: under setting [1], 9.36 nM; under setting [2], 73.3 nM.

Regarding “CUUUUGUGAGGAUAUCAGUAGUAAAUAAAUAAAAUAACUACUGAGAAGGCACAUGAGGAUCACCCAUGUUCCUC”, the “apparent Kd” value runs as follows: under setting [1], 35.8 nM; under setting [2], 223 nM.

Take “CUCAUGUCAGGAUAUCAGUAGUAAAAAAAUAAAAUUACUACUGAGAAGGGACAUGAGGAUCACCCAUGUCCGGG”: the “apparent Kd” value by setting is: under setting [1], 20.4 nM; under setting [2], 18.4 nM.

For “CUUUUGUGAGGAUAUCAGUAGUAUAAAAAUAAAAUUACUACUGAGAAGGCACAUGAGGAUCACCCAUGUUCCUC”, the “apparent Kd” value under setting [1] turned out to be 39 nM and the “apparent Kd” value under setting [2] was 226 nM.

Take “AGCGUACAUGUUAGGAUAUGCUGUAGGAAUACUCAGCAGAAGGAACAUGAGGAUCACCCAUGUUUGUCCGUUCU”: the “apparent Kd” value by setting is: under setting [1], 14.5 nM; under setting [2], 23.9 nM.

For the sequence “GGAUAGAUGAAGGGCGAACGCGCACAUGAGGAUCACCCAUGUAGAAGGCGGUCCGCAACGCGGAUCGAGGAUAUAUAGUAUACG”, the “apparent Kd” value by setting is: under setting [1], 18.4 nM; under setting [2], 16.8 nM.

As to “UUACUAUUGGAGAAGGGUCGAUCAUAUAGAAUGGCAGGAUAUCCAACAUGAGGAUCACCCAUGUUUCACCCAUAUGAGGAUCAC”, the “apparent Kd” value runs as follows: under setting [1], 116 nM; under setting [2], 44.9 nM.

Consider “GGACAUCCCACAGGAUAUGCUGGACUUUGUCCAGCAGAAGGGUGAAAACAUGAGGAUCACCCAUGUAGGAUGUCCAUAUUUAAU”, for which the “apparent Kd” value came to 112 nM under setting [3] and 643 nM under setting [4].

On to “GUAGCAUACAGAGGAUAUCUUAACCGGAAACGGACAUGAGGAUCACCCAUGUGGCGAAAGCCUAGGGAGAAGGCUGAAUGCUAC”, for which the “apparent Kd” value worked out at 10.2 nM under setting [3] and 11.1 nM under setting [4].

Regarding “GCGUGGUUCUAGAAGGUGCUAGCGAUAAGCUAGCAAGGAUAUAGACAUGAGGAUCACCCAUGUCUAUGUGAAAUAGACACACGC”, the “apparent Kd” value under setting [1] came to 4.75 nM and the “apparent Kd” value under setting [2] turned out to be 4.62 nM.

For “GCCAGGCAUGUAGGAUAUCCAUUGCGUCGCGUUGGAGAAGGGCAGCACACAUGAGGAUCACCCAUGUGGUCUCCCAUGUAGUGU”, the “apparent Kd” value by setting is: under setting [1], 163 nM; under setting [2], 206 nM.

As to “GGAUAGGGCAGAGGAUAUACGUGCUAGAGAUACUAGCAAAAUUUCCUCACAUGAGGAUCACCCAUGUAGAAGGCUGUCCUAUCG”, the “apparent Kd” value came out at 14.1 nM under setting [1] and 464 nM under setting [2].

On to “AAAAAAAAAACUCAGGAUAUAGAUCGUUGAACAUGAGGAUCACCCAUGUAGUGAAAAGCGAAAAACUAGAAGGGAGGAAAAAAAAA”, for which the “apparent Kd” value stood at 28.9 nM under setting [3] and 19.8 nM under setting [4].

As to “UCCGGACAUGAGGAUCACCCAUGUCAGGAUAUACCCGAGGCAGCGAACUCGCUAGCCAGUAGAAGGGACAUGGU”, the “apparent Kd” value is, setting by setting: under setting [1], 19.8 nM; under setting [2], 20.8 nM.

As to “GGGUACAGUGAGAAGGUCUGCGGAUUCCUUAACAUGAGGAUCACCCAUGUAGAAGGAUAUCACAGGUAAAGGUCGGCUAACGAU”, the “apparent Kd” value under setting [1] was 5.36 nM and the “apparent Kd” value under setting [2] was 6.58 nM.

For the sequence “UUUUGAAAGUGAGGAUAUGACAUGAGGAUCACCCAUGUAAAGGGAGUUGAAUAUAUAGAAAGAUAUCAGAAGGCACAAAUGUUU”, the “apparent Kd” value under setting [1] amounted to 178 nM and the “apparent Kd” value under setting [2] is 497 nM.

As for “GUUAGUUAAGGAUAUACUGGGAGCUGCGGCGUCUCGCCGCAACAUGAGGAUCACCCAUGUAGAAGGUGGCCAUU”, the “apparent Kd” value under setting [1] turned out to be 765 nM and the “apparent Kd” value under setting [2] was determined as 425 nM.

With “GUGGUACAUGAGGAUCACCCAUGUUAGGAUAUCGCGUGAGGUAAAACUUACACACACACGAGAAGGGACGACAU”, the “apparent Kd” value reads like this: under setting [1], 88.6 nM; under setting [2], 56.2 nM.

As for “UACGCCUAGGAGAAGGGCCCACUAUAGGGUAAAUGCUGUUCUCACAUGAGGAUCACCCAUGUGCGGCAGGAUAUCCACGCGUAC”, the “apparent Kd” value was found to be 8.25 nM under setting [1] and 39 nM under setting [2].

With “UGGUACAUCGGAGGAUAUCGUGUGUAAACAUGAGGAUCACCCAUGUCGUACGAGAGUACGUAGAUCGAGAAGGCCGAUGUACCU”, the “apparent Kd” value is, setting by setting: under setting [3], 17.2 nM; under setting [4], 14.7 nM.
